Measured values from ChEMBL document CHEMBL1926645, “Synthesis and biological evaluation of (4H-1,2,4-triazol-4-yl)isoquinoline derivatives as selective glycine transporter 1 inhibitors” (Bioorg Med Chem, 2012).
≈ marks a conversion by molar mass, not a printed value. Values belong to the compound of their own block, whether it stands above or below them.

Legend:
[1] = target: T1, Sodium- and chloride-dependent glycine transporter 1 (Rattus norvegicus, UniProt P28572); experiment: Displacement of [3H]glycine from rat GlyT1 expressed in rat C6 cells after 30 mins by scintillation counting; format: cell-based
T1 sequence (P28572 whole entry): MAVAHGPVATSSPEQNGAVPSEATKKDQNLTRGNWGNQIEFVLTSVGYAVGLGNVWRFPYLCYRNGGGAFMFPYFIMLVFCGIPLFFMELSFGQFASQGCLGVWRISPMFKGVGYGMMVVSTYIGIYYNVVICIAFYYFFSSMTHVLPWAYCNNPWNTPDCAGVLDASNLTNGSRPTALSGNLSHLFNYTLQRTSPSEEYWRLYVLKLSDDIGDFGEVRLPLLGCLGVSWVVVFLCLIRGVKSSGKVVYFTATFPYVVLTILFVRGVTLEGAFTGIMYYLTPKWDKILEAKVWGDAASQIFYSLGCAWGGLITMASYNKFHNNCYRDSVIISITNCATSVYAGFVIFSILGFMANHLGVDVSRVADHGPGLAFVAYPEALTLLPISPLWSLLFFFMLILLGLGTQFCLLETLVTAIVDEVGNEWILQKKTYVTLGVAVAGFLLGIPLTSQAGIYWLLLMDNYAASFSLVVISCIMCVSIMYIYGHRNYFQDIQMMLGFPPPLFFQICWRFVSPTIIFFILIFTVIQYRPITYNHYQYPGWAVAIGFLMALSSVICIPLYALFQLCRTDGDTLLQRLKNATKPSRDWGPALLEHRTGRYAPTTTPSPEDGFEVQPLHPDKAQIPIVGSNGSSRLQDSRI
Procedure, shortened: (§1)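 Rat GlyT1-expressing C6 cells grown in D-MEM/10% FCS, 37 °C, 5% CO2, plated 2 days ahead. Cells washed, then preincubated 30 min with compound in HEPES buffer pH 7.4 (NaCl, KCl, MgCl2, CaCl2, glucose, L-alanine). Uptake started with [3H]glycine, 10 min at 37 °C. Nonspecific uptake defined with 3 mmol/L sarcosine. Cells washed with ice-cold PBS, lysed in 0.1 mol/L NaOH, scintillation counted; mean ± SEM of three independent experiments.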

Rattus norvegicus = organism: Rattus norvegicus; experiment: Selectivity ratio of IC50 for rat GlyT2 to IC50 for rat GlyT1
[2] = Aqueous solubility of the compound at pH 1.2; format: physicochemical
Procedure, shortened: (§2)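 Compound suspension held at 25 °C for 20 h; precipitate removed by filtration and dissolved concentration in filtrate measured by HPLC.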

[3] = target: T2, Sodium- and chloride-dependent glycine transporter 2 (Rattus norvegicus, UniProt P58295); experiment: Displacement of [3H]glycine from Wistar rat brain GlyT2 after 10 mins by scintillation counting
T2 sequence (P58295 whole entry): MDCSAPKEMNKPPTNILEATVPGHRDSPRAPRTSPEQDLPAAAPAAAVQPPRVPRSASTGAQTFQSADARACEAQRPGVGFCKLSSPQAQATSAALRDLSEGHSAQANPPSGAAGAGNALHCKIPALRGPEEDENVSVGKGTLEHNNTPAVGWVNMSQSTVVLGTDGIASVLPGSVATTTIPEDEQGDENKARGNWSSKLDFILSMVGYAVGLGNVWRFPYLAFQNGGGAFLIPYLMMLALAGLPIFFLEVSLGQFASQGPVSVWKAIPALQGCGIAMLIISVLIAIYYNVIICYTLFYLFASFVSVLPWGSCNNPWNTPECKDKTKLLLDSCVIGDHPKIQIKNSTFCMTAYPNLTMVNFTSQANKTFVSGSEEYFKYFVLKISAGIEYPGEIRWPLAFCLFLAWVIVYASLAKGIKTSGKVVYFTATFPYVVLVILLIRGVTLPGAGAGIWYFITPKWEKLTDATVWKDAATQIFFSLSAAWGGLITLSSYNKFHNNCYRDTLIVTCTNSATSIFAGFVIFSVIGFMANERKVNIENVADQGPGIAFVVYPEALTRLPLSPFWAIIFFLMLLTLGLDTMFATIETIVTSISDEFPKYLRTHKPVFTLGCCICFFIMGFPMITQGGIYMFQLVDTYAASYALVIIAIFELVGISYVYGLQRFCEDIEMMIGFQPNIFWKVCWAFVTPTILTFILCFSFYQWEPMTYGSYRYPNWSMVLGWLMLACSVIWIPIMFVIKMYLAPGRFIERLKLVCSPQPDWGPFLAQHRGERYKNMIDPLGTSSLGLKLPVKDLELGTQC
Procedure, shortened: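 Primary brainstem cells from Wistar rat fetuses (E17) were papain-dispersed, plated on poly-L-lysine, and cultured 14–21 days. The assay buffer, pH 7.4, contained 3 mmol/L sarcosine; wells were preincubated 10 min at 37 °C. Compound was added with ~0.3 µM [3H]glycine for 10 min at 37 °C, followed by four ice-cold washes, NaOH lysis and scintillation counting. Specific uptake was defined with 3 mmol/L glycine; mean ± SEM of three independent experiments.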

[4] = Aqueous solubility of the compound at pH 6.8; format: physicochemical; procedure, shortened: as §2
[5] = target: T3, Sodium- and chloride-dependent glycine transporter 1 (Rattus norvegicus) (UniProt P28572); experiment: Displacement of [3H]glycine from rat GlyT1 expressed in rat C6 cells at 10 uM after 30 mins by scintillation counting; format: cell-based; procedure, shortened: as §1
T3 sequence (whole entry): T1 sequence (P28572 whole entry)

Mus musculus = experiment: Antipsychotic activity in ICR mouse assessed as inhibition of (+)-HA966-induced hyperlocomotion at 10 mg/kg, ip administered 20 mins prior (+)-HA966] challenge measured every 90 mins; format: functional; settings: route intraperitoneal
Procedure, shortened: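 Mice, 16 per group, pretreated with reserpine 10 mg/kg ip 19 h and α-methyl-para-tyrosine methyl ester 250 mg/kg ip 30 min before bilateral intracerebroventricular (+)-HA966 80 µg/mouse; ACSF+vehicle controls. Locomotor activity integrated over 90 min immediately after (+)-HA966. Percent inhibition = 100 × [(HA966+vehicle − ACSF+vehicle) − (HA966+compound − ACSF+vehicle)] / (HA966+vehicle − ACSF+vehicle).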

SMILES: CCc1nnc(-c2ccc(-c3ccccc3)cc2)n1-c1cccc2c[n+]([O-])ccc12
- IC50 [1]: > 10 µM
- inhibition [5]: 28%

SMILES: CC(C)c1nnc(-c2ccc(-c3ccccc3)cc2)n1-c1ccccc1F
- solubility [2]: 5 µM (≈ 1.79 µg/mL)
- solubility [4]: < 1 µM
- inhibition in vivo at 10 mg/kg (Mus musculus): 70%

SMILES: CCc1nnc(-c2ccc(-c3ccccc3)cc2)n1C(C)c1ccncc1 (stereo unspecified)
- IC50 [1]: > 10 µM
- inhibition [5]: 36%

SMILES: CCc1nnc(-c2ccc(-c3ccccc3)cc2)n1Cc1ccncc1
- IC50 [1]: > 10 µM
- inhibition [5]: 15%

SMILES: CCc1nnc(-c2ccc(-c3ccccc3)cc2)n1-c1cccc2c(=O)[nH]ccc12
- IC50 [1]: > 10 µM
- inhibition [5]: 16%

SMILES: CCc1nnc(-c2ccc(-c3ccccc3)cc2)n1-c1cccc2cc[nH]c12
- IC50 [1]: 22 µM

SMILES: CCc1nnc(-c2ccc(-c3ccccc3)cc2)n1-c1cccc2cnccc12
- solubility [2]: > 100 µM
- solubility [4]: 5 µM (≈ 1.88 µg/mL)

SMILES: CCc1nnc(-c2ccc(-c3ccccc3)cc2)n1-c1cccc2c1CCNC2
- IC50 [1]: > 10 µM
- inhibition [5]: 25%

SMILES: CCc1nnc(-c2ccc(-c3ccccc3)cc2)n1-c1ccccc1F
- Ratio IC50 (Rattus norvegicus): 1
- solubility [2]: 96 µM (≈ 33 µg/mL)
- solubility [4]: < 1 µM

Further compounds by falling IC50 [1], results first:

- IC50 [1]: 7.5 µM
SMILES: CCc1nnc(-c2ccc(-c3ccccc3)cc2)n1-c1cccc2nc[nH]c12

- IC50 [1]: 5.6 µM
SMILES: CCc1nnc(-c2ccc(-c3ccccc3)cc2)n1-c1cccc2cn[nH]c12

- IC50 [1]: 3.7 µM
SMILES: CCc1nnc(-c2ccc(-c3ccccc3)cc2)n1-c1cncc2ccccc12

- IC50 [1]: 3 µM
SMILES: CCc1nnc(-c2ccc(-c3ccccc3)cc2)n1-c1cccc2ccn(C)c12

- IC50 [1]: 2.8 µM
SMILES: CCc1nnc(-c2ccc(-c3ccccc3)cc2)n1-c1cccc2[nH]ncc12

- IC50 [1]: 1.7 µM
SMILES: CCc1nnc(-c2ccc(-c3ccccc3)cc2)n1-c1ccnc2ccccc12

- IC50 [1]: 1.4 µM
SMILES: CCc1nnc(-c2ccc(-c3ccccc3)cc2)n1-c1nccc2ccccc12

- Ratio IC50 (Rattus norvegicus): 3.3
- solubility [2]: > 100 µM
- IC50 [1]: 0.82 µM
- IC50 [3]: 2700 nM
- solubility [4]: 9 µM (≈ 3.39 µg/mL)
SMILES: CCc1nnc(-c2ccc(-c3ccccc3)cc2)n1-c1cccc2ncccc12

- Ratio IC50 (Rattus norvegicus): 5.3
- solubility [2]: > 100 µM
- IC50 [1]: 0.8 µM
- IC50 [3]: 4200 nM
- solubility [4]: 11 µM (≈ 4.14 µg/mL)
SMILES: CCc1nnc(-c2ccc(-c3ccccc3)cc2)n1-c1cccc2ccncc12

- Ratio IC50 (Rattus norvegicus): 1.3
- solubility [2]: > 100 µM
- IC50 [1]: 0.3 µM
- IC50 [3]: 380 nM
- solubility [4]: 23 µM (≈ 8.66 µg/mL)
SMILES: CCc1nnc(-c2ccc(-c3ccccc3)cc2)n1-c1cccc2cccnc12
